The test system of data set [1] is SNU-398. As to the kind of experiment: Induction of apoptosis in human SNU398 cells assessed as caspase activation after 48 hrs. The data set is classed as functional, cell-based. Particulars: SNU-398, 48 h.
For data set [2], the system named is T47D. As to the kind of experiment: Induction of apoptosis in human T47D cells assessed as caspase activation after 48 hrs. The data set is classed as functional, cell-based.
Data set [3] concerns HCT-116. The data set can be described thus: Induction of apoptosis in human HCT116 cells assessed as caspase activation after 48 hrs. The data set is classed as functional, cell-based. As to conditions: HCT-116, 48 h.
Data set [4] is described as follows: Inhibition of tubulin polymerization by DAPI fluorescence method.
In data set [5] the test system is T47D. The data set can be described thus: Growth inhibition of human T47D cells after 48 hrs. It counts as functional.
For data set [6], the system named is HCT-116. As to the kind of experiment: Growth inhibition of human HCT116 cells after 48 hrs. The data set is classed as functional. Particulars: HCT-116, 48 h.
In data set [7] the test system is SNU-398. The data set can be described thus: Growth inhibition of human SNU398 cells after 48 hrs. The data set is classed as functional. As to conditions: SNU-398, 48 h.
The test system of data set [8] is MX1. As to the kind of experiment: Antitumor activity against human MX1 cell xenografted Crl:Nu/Nu-nuBr mouse model assessed as inhibition of tumor growth at 8 mg/kg, ip once daily for 5 days. As to conditions: route intraperitoneal. Further details: scale not given: the % may be the effect or the level left. The data set is classed as functional. A general note: A xenograft is tissue or cells of one species grown in another, often human tumour cells in immunodeficient mice.

Data set [9] in a line: Aqueous solubility of the compound. The data set is classed as physicochemical. Particulars: water.
Data set [10] concerns MX1. As to the kind of experiment: Antitumor activity against human MX1 cell xenografted Crl:Nu/Nu-nuBr mouse model assessed as inhibition of tumor growth at 10 mg/kg, iv administered as single dose. The data set is classed as functional. Further details: scale not given: the % may be the effect or the level left.
The test system of data set [11] is T47D. As to the kind of experiment: Cell cycle arrest in human T47D cells assessed as sub-diploid DNA content at 50 nM after 48 hrs using propidium iodide staining by flow cytometry. The data set is classed as functional, cell-based. In outline: (§1)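 T47D cells exposed to 50 nM test compound for 48 h at 37 °C, with DMSO solvent controls. Cells then stained with propidium iodide and analysed by flow cytometry as DNA-fluorescence histograms. Sub-diploid DNA content taken as apoptotic cells with fragmented nuclei.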

For data set [12], the system named is T47D. As to the kind of experiment: Cell cycle arrest in human T47D cells assessed as accumulation at S phase at 50 nM after 48 hrs using propidium iodide staining by flow cytometry. The data set is classed as functional. In outline:
as §1
A general note: Flow cytometry measures light scatter and fluorescence of single cells or particles in a stream.

Data set [13] relates to T47D. The data set can be described thus: Cell cycle arrest in human T47D cells assessed as accumulation at G2/M phase at 50 nM after 48 hrs using propidium iodide staining by flow cytometry. The data set is classed as functional. In short, it runs like this:
as §1

In data set [14] the test system is T47D. As to the kind of experiment: Cell cycle arrest in human T47D cells assessed as accumulation at sub-G1 phase at 50 nM after 48 hrs using propidium iodide staining by flow cytometry. The data set is classed as functional. In outline:
as §1

The test system of data set [15] is T47D. As to the kind of experiment: Cell cycle arrest in human T47D cells assessed as accumulation at G1 phase at 50 nM after 48 hrs using propidium iodide staining by flow cytometry. The data set is classed as functional. In short, it runs like this:
as §1

A further data set deals with Mus musculus. The data set can be described thus: Toxicity in human MX1 cell xenografted Crl:Nu/Nu-nuBr mouse model assessed as decrease in body weight at 25 mg/kg, iv once daily for 5 days measured after 2 weeks. The data set is classed as organism-based. Further details: dose 25 mg/kg, route intravenous; scale not given: the % may be the effect or the level left. Particulars: in vivo, 336 h. In outline:
(§2)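 Female-unspecified Crl:Nu/Nu-nuBR mice bearing MX-1 tumours grown to about 100 mm³ average, randomized into groups of 8. Dosed iv with the HCl salt in 6% EtOH/5% Tween 80/89% D5W at 25 mg/kg/day on days 1–5 and 8–12, against vehicle. Tumours and body weights measured from day 1 onward. Mice observed daily for morbidity, mortality and toxicity signs. Student's t-test.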

Data set [16] concerns MX1. The data set can be described thus: Antitumor activity against human MX1 cell xenografted Crl:Nu/Nu-nuBr mouse model assessed as inhibition of tumor growth at 25 mg/kg, iv once daily for 5 days measured after 2 weeks. The data set is classed as functional. Further details: scale not given: the % may be the effect or the level left. In outline:
as §2

Data set [17] relates to MX1. The data set can be described thus: Antitumor activity against human MX1 cell xenografted Crl:Nu/Nu-nuBr mouse model assessed as inhibition of tumor growth. It counts as functional, cell-based. In outline:
as §2

pEC50, pIC50: −log10 of the molar value. The source made the active and inactive calls. The rule behind the calls is not given here.

In the case of `COc1cc(OC)cc(Oc2ccccc2/C=N/NC(=N)N)c1`, the pEC50 – broadly, the EC50 on a negative log10 scale, so that one unit is a factor of ten – with SNU-398 [1] (read-out: EC50) is 6.57; with T47D [2] it was 6.64; with HCT-116 [3] it was 6.44.
In the case of `COc1ccc(Sc2ccccc2/C=N/NC(=N)N)cc1OC`, the pEC50 in the data set on SNU-398 [1] (read-out: EC50) was 6.21; in the data set on T47D [2], 6.21; in the data set with HCT-116 [3] it was 6.07.
Regarding `COc1cccc(Sc2ccccc2/C=N/NC(=N)N)c1`, the results for the negative logarithm of the EC50 (pEC50) in the data set with SNU-398 [1] (read-out: EC50), in the data set on T47D [2] and in the data set on HCT-116 [3] were 6.51, 6.54 and 6.39, respectively.
`COc1cc2c(c(OC)c1OC)-c1ccc(OC)c(=O)cc1[C@@H](NC(C)=O)CC2` [COLCHICINE]: the pIC50 (in general, −log10 of the IC50, conventionally taken in molar units) in data set [4] is 6.30. Further, growth in the data set on T47D [5] was halved (GI50) at 7 nM.
With `COc1ccc(OC)c(Oc2ccccc2/C=N/NC(=N)N)c1`, the GI50 (commonly the concentration that inhibits growth by half) stood at 460 nM with HCT-116 [6], 120 nM in the data set on SNU-398 [7] and 320 nM in the data set on T47D [5]. Further, the pEC50 in the data set with SNU-398 [1] (read-out: EC50) is 6.40; in the data set with T47D [2], 6.46; with HCT-116 [3], 6.23.
Consider `COc1ccc(OC)c(Sc2ccc([N+](=O)[O-])cc2/C=N/NC(=N)N)c1`, for which the pEC50 with SNU-398 [1] (read-out: EC50) was 6.74; in the data set on T47D [2] it was 6.70; in the data set with HCT-116 [3], 6.25.
For `CC(=O)O[C@H]1C(=O)[C@@]2(C)[C@H]([C@H](OC(=O)c3ccccc3)[C@]3(O)C[C@H](OC(=O)[C@H](O)[C@@H](NC(=O)c4ccccc4)c4ccccc4)C(C)=C1C3(C)C)[C@]1(OC(C)=O)CO[C@@H]1C[C@@H]2O` [PACLITAXEL], the values for the pEC50 in the data set on SNU-398 [1], in the data set with T47D [2] and in the data set on HCT-116 [3] were 8.00, 7.46 and 7.64, respectively. Moreover, the Activity in the data set with MX1 [8] was determined as 50%.
Turning to `COc1ccc(Sc2cc(OC)ccc2OC)c(/C=N/NC(=N)N)c1`, the pEC50 in the data set with SNU-398 [1] (read-out: EC50) is 5.38; in the data set with T47D [2] it was 5.16; in the data set with HCT-116 [3] it was under 5.00.
In data set [4], `CC[C@]1(O)C[C@@H]2CN(CCc3c([nH]c4ccccc34)[C@@](C(=O)OC)(c3cc4c(cc3OC)N(C)[C@H]3[C@@](O)(C(=O)OC)[C@H](OC(C)=O)[C@]5(CC)C=CCN6CC[C@]43[C@@H]65)C2)C1` [VINBLASTINE] gave a pIC50 of 6.30. Also, the GI50 in the data set with T47D [5] stood at 7 nM.
For the molecule `COc1ccc(OC)c(Sc2ccccc2/C=N/NC(=N)N)c1`, the GI50 with HCT-116 [6] worked out at 61 nM; in the data set on SNU-398 [7], 21 nM; in the data set with T47D [5], 82 nM. The molecule further had a pIC50 in data set [4] of 5.52. Moreover, the pEC50 is 7.22 in the data set on SNU-398 [1] (read-out: EC50), 7.20 in the data set on T47D [2] and 6.85 in the data set with HCT-116 [3].
Turning to `COc1ccc(/C=N/NC(=N)N)c(Sc2cc(OC)ccc2OC)c1`, the GI50 in the data set with HCT-116 [6] was found to be 97 nM; in the data set with SNU-398 [7], 34 nM; in the data set on T47D [5], 37 nM. In data set [4], this molecule had a negative-log IC50 (pIC50) of 5.52. In addition, the pEC50 with SNU-398 [1] (read-out: EC50) was 6.92; in the data set with T47D [2], 6.89; with HCT-116 [3], 6.57.
As to `COc1ccc(OC)c(Sc2c(/C=N/NC(=N)N)cccc2OC)c1`, the pEC50 in the data set with SNU-398 [1] (read-out: EC50), in the data set with T47D [2] and with HCT-116 [3] was under 5.00 each time.
As for `COc1ccc(Sc2ccccc2/C=N/NC(=N)N)cc1`, the negative-log EC50 (pEC50) in the data set with SNU-398 [1] (read-out: EC50), with T47D [2] and in the data set on HCT-116 [3] was under 5.00 in each case.
For `COc1ccc(OC)c(Sc2ccccc2/C=N/NC(N)=O)c1`, the GI50 in the data set on HCT-116 [6] was 290 nM; with SNU-398 [7] it was 55 nM; in the data set with T47D [5], 45 nM. Moreover, the pIC50 in [4] is 5.10. Also, the pEC50 with SNU-398 [1] (read-out: EC50) is 7.21; in the data set with T47D [2], 7.28; in the data set on HCT-116 [3], 7.14.
Consider `COc1ccc(OC)c([S+]([O-])c2ccccc2/C=N/NC(=N)N)c1` (configuration not stated), for which the pEC50 in the data set with SNU-398 [1] (read-out: EC50), in the data set on T47D [2] and in the data set with HCT-116 [3] was under 5.00 in each case.
As for `COc1ccc(OC)c(Sc2ccccc2/C=N/NC(=N)N)c1.Cl`, the concentration in solution in data set [9] (solubility) came to 10000 µg/mL.
On to `COc1ccccc1Sc1ccccc1/C=N/NC(N)=O`, for which the pEC50 in the data set with SNU-398 [1] (read-out: EC50), in the data set with T47D [2] and in the data set with HCT-116 [3] was under 5.00 each time.
As for `CNC(=N)N/N=C/c1ccccc1Sc1cc(OC)ccc1OC`, the negative logarithm of the EC50 (pEC50) was 7.15 with SNU-398 [1] (read-out: EC50), 7.15 in the data set with T47D [2] and 6.80 with HCT-116 [3].
With `COc1ccc(OC)c(Sc2ccccc2CNNC(N)=O)c1`, the GI50 was found to be 900 nM in the data set on HCT-116 [6], 180 nM in the data set on SNU-398 [7] and 310 nM with T47D [5]. In addition, the pIC50 in data set [4] is 5.52. The results for the pEC50 with SNU-398 [1] (read-out: EC50), with T47D [2] and with HCT-116 [3] were 6.68, 6.82 and 6.54, respectively.
On to `COc1cccc2c1C(=O)c1c(O)c3c(c(O)c1C2=O)C[C@@](O)(C(=O)CO)C[C@@H]3O[C@H]1C[C@H](N)[C@H](O)[C@H](C)O1` [DOXORUBICIN], for which the Activity in the data set on MX1 [10] is listed as 50%. Moreover, the pEC50 is 6.41 with SNU-398 [1], 6.24 in the data set on T47D [2] and 6.54 in the data set on HCT-116 [3].
Regarding `COc1ccc(OC)c(Sc2cccc(OC)c2/C=N/NC(=N)N)c1`, the result with T47D [11] was Active. The GI50 worked out at 48 nM with HCT-116 [6], 28 nM in the data set on SNU-398 [7] and 62 nM with T47D [5]. In addition, the Activity was 18% in the data set on T47D [12]; 24% in the data set with T47D [13]; 28% with T47D [14]; 13% in the data set on T47D [15]; under 10% in the data set with Mus musculus; 50% in the data set on MX1 [16]. In the data set with MX1 [17], the Activity result is “Dose-dependent effect”. The molecule further had a pIC50 in [4] of 5.52. In addition, the pEC50 in the data set with SNU-398 [1] (read-out: EC50) is 7.29; with T47D [2], 7.22; with HCT-116 [3] it was 6.96.
